Consider three compounds from ChEMBL document CHEMBL3091324, “The optimization of aminooxadiazoles as orally active inhibitors of Cdc7” (Bioorg Med Chem Lett, 2013).

Data set [1] relates to Plasma. The experiment in a line: Unbound plasma concentration in NCR/nude mouse xenografted with human HCT116 cells at 100 mg/kg, po measured at 16 hrs by LC-MS analysis. The format is ADME, organism-based, HCT-116. Set-up: dose 100 mg/kg, route oral. The following applies: in vivo. The gist of the method:
(§1)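 Female NCR/nude mice (n = 3) dosed orally at 100 mg/kg; plasma sampled at 6 and 16 h; unbound concentration calculated from total plasma concentration and percent free fraction in mouse plasma.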
On the technique in general: Xenograft models place foreign cells or tissue in a host animal.

The test system of data set [2] is HCT-116. The experiment in a line: Cytotoxicity against human HCT116 cells assessed as cell viability after days by CellTiterGlo assay. In kind it is functional, cell-based. The gist of the method:
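HCT-116 cells exposed to compound for 4 d; cell viability IC50 determined.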
For orientation: ATP-based viability assays read luminescence as a measure of living cells.

The subject of data set [3] is Plasma. The experiment in a line: Unbound plasma concentration in NCR/nude mouse xenografted with human HCT116 cells at 100 mg/kg, po measured at 6 hrs by LC-MS analysis. The format is ADME, organism-based, HCT-116. On the set-up: dose 100 mg/kg, route oral. As to conditions: in vivo. A digest of the protocol: as §1
Data set [4] is described as follows: Intrinsic clearance in human liver microsomes. In kind it is ADME. The following applies: read-out: CLH. Background: Liver microsomes are a subcellular fraction often used to study metabolism.
A short description of data set [5]: Mean residence time in rat at 2 mg/kg, iv and 5 mg/kg, po. In kind it is ADME, organism-based. The following applies: in vivo.
Data set [6] addresses CDC7/DBF4 (Cell division cycle 7-related protein kinase/Activator of S phase kinase) (Homo sapiens, UniProt O00311). The experiment in a line: Inhibition of Cdc7/Dbf4 (unknown origin)-mediated MCM2 phosphorylation at Ser53 by protein A amplified luminescent proximity homogeneous assay. In kind it is protein-complex assay.
For data set [7], the target named is Cyclin-dependent kinase 2/cyclin E1 (Homo sapiens, UniProt P24941). The experiment in a line: Inhibition of CDK2/cyclin E (unknown origin) using ULight peptide as substrate by HTRF assay. In kind it is protein-complex assay.
The subject of data set [8] is Mus musculus. The experiment in a line: In vivo inhibition of Cdc7 in tumor of NCR/nude mouse xenografted with human HCT116 cells assessed as remaining Ser53 phosphorylated MCM2 level at 100 mg/kg, po measured at 16 hrs relative to control. In kind it is functional, HCT-116. A digest of the protocol:
(§2)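 Female NCR/nude mice (n = 3 per group) given single oral dose of 100 mg/kg; pMCM2 levels measured at 6 and 16 h, expressed as % remaining versus vehicle control group; significance by one-way ANOVA with Dunnett's test.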

Data set [9] has as its target Cyclin-dependent kinase 1/cyclin B1 (Homo sapiens, UniProt P06493). The experiment in a line: Inhibition of CDK1/cyclin B (unknown origin) by HTRF assay. The format is protein-complex assay.
Data set [10] has as its target CDK9/cyclin T1 (Homo sapiens, UniProt P50750). The experiment in a line: Inhibition of CDK9/cyclin T1 (unknown origin) using 4eBP1 ULight peptide as substrate by HTRF assay. In kind it is protein-complex assay.
The subject of data set [11] is Mus musculus. The experiment in a line: In vivo inhibition of Cdc7 in tumor of NCR/nude mouse xenografted with human HCT116 cells assessed as remaining Ser53 phosphorylated MCM2 level at 100 mg/kg, po measured at 6 hrs relative to control. In kind it is functional, HCT-116. A digest of the protocol:
as §2

Data set [12] in a line: Volume of distribution at steady state in rat at 2 mg/kg, iv and 5 mg/kg, po. As to conditions: in vivo, read-out: Vdss; call rule not given here. The format is ADME, organism-based.
Data set [13] in a line: Intrinsic clearance in rat liver microsomes. In kind it is ADME. The following applies: read-out: CLH.
Data set [14] is described as follows: Solubility of the compound in simulated intestinal fluid. The format is ADME.
Data set [15] is described as follows: Clearance in rat at 2 mg/kg, iv and 5 mg/kg, po. In kind it is ADME, organism-based. As to conditions: in vivo.
Data set [16] can be described thus: Oral bioavailability rat in 5 mg/kg. The format is ADME, organism-based. The following applies: in vivo.
For data set [17], the target named is Cell division cycle 7-related protein kinase (Homo sapiens, UniProt O00311). The experiment in a line: Inhibition of Cdc7-mediated MCM2 phosphorylation at Ser53 in human HCT116 cells after 14 hrs by immunostaining assay. In kind it is cell-based, HCT-116.
Data set [18] is described as follows: Clearance in rat at 2 mg/kg, iv and 2 mg/kg, po. In kind it is ADME, organism-based. As to conditions: in vivo.
Data set [19] is described as follows: Mean residence time in rat at 2 mg/kg, iv and 2 mg/kg, po. The format is ADME, organism-based. As to conditions: in vivo.
Data set [20] can be described thus: Volume of distribution at steady state in rat at 2 mg/kg, iv and 2 mg/kg, po. The format is ADME, organism-based. The following applies: in vivo, read-out: Vdss.
Data set [21] in a line: Oral bioavailability rat in 2 mg/kg. In kind it is ADME, organism-based. The following applies: in vivo.
The subject of data set [22] is Mus musculus. The experiment in a line: In vivo inhibition of Cdc7-mediated MCM2 phosphorylation at Ser53 in tumor of NCR/nude mouse xenografted with human HCT116 cells at 100 mg/kg, po. The format is functional, organism-based. Set-up: dose 100 mg/kg. The following applies: HCT-116, TDE = time-dependent effect. A digest of the protocol:
as §2

Data set [23] concerns Hepatocyte. The experiment in a line: Drug metabolism in rat hepatocytes assessed as GSH adduct level. The format is ADME, cell-based.

In brackets after ≈: the same amount, converted by molar mass.

Chain of CDC7/DBF4 (Cell division cycle 7-related protein kinase/Activator of S phase kinase) (Q9UBU7 whole entry): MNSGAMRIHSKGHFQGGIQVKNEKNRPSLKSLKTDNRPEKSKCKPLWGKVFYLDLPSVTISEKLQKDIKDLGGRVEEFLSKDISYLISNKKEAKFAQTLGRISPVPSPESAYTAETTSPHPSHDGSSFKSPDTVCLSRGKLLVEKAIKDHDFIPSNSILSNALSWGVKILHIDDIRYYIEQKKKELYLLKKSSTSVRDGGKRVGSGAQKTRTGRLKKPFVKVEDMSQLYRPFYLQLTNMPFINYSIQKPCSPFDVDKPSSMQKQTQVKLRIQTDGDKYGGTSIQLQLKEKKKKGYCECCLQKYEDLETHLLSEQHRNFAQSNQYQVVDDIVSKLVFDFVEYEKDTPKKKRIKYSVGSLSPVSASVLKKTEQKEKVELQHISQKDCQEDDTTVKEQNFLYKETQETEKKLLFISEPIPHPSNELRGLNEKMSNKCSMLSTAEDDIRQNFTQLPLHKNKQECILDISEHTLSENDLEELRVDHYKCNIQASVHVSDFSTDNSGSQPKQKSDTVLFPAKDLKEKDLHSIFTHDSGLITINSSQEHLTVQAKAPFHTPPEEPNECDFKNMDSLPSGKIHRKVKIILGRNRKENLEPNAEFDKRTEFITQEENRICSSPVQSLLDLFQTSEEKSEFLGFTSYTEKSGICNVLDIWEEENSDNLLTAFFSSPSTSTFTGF
Chain of CDC7/DBF4 (Cell division cycle 7-related protein kinase/Activator of S phase kinase) (O00311 whole entry): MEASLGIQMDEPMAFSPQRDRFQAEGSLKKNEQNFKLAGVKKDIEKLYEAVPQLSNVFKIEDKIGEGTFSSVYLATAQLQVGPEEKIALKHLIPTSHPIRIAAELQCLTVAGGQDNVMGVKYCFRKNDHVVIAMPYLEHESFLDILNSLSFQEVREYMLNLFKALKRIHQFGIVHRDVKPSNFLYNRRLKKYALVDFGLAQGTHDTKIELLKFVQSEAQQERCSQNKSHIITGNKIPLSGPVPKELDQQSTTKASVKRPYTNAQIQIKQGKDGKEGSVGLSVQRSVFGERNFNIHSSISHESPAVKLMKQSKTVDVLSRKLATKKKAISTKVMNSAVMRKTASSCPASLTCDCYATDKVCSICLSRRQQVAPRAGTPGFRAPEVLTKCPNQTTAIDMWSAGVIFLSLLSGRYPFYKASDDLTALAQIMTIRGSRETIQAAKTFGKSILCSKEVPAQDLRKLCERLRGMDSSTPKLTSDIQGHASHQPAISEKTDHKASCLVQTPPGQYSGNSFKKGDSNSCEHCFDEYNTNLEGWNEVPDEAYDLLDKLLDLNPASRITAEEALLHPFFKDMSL
Chain of Cell division cycle 7-related protein kinase (O00311 whole entry): as above
Chain of CDK9/cyclin T1 (O60563 whole entry): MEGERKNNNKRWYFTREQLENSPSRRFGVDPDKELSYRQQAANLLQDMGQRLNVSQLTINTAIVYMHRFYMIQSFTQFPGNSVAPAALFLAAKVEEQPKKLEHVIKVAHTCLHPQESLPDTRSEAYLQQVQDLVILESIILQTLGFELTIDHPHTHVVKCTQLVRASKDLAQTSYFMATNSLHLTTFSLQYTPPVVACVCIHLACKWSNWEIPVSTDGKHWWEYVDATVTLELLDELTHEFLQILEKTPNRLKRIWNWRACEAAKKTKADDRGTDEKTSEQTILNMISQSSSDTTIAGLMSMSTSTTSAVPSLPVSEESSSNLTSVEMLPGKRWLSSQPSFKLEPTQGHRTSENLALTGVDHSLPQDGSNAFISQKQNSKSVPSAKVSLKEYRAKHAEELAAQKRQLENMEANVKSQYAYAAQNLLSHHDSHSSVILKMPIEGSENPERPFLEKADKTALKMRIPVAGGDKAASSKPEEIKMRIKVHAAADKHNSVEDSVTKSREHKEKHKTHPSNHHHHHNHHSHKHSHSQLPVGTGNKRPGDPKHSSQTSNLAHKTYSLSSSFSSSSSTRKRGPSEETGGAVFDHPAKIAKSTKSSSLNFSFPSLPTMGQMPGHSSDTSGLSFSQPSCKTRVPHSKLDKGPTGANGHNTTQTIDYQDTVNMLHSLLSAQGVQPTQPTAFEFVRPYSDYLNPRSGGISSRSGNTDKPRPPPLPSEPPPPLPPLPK
Chain of CDK9/cyclin T1 (P50750 whole entry): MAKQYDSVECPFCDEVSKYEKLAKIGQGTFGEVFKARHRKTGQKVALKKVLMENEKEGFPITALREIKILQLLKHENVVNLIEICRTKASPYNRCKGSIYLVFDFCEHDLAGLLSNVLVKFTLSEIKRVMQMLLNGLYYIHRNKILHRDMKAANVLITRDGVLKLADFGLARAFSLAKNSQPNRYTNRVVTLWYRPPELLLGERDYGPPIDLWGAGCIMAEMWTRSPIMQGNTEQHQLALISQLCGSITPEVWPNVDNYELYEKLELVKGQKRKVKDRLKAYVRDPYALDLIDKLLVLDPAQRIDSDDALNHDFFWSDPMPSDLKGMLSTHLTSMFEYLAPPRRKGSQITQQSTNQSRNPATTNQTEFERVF
Chain of Cyclin-dependent kinase 1/cyclin B1 (P06493 whole entry): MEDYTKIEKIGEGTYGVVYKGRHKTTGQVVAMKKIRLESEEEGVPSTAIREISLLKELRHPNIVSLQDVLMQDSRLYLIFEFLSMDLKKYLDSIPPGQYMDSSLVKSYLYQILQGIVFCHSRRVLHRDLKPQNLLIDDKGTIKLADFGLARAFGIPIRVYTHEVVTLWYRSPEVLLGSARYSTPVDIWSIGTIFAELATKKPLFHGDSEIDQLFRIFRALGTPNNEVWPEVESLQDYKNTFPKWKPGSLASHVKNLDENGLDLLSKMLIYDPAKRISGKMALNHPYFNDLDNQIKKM
Chain of Cyclin-dependent kinase 1/cyclin B1 (P14635 whole entry, further chain): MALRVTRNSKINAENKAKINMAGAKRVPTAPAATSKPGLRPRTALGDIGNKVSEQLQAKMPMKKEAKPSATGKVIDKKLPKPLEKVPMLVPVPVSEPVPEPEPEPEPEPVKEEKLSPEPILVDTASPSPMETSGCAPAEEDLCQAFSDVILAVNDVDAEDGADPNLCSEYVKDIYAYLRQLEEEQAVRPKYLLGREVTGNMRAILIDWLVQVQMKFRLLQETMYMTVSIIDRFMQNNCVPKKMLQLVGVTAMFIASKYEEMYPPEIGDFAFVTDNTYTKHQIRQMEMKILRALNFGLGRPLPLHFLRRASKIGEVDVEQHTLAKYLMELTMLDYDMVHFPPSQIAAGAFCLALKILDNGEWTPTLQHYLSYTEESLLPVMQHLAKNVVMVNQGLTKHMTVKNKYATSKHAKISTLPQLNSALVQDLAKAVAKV

Broadly, the IC50 is the concentration that inhibits the measured activity by half. As usually defined, the MRT is a mean duration of stay, worked out from the concentration-time curve. The solubility is the concentration that dissolves in the medium under given conditions. The term bioavailability denotes dose-corrected exposure relative to a reference, in per cent. A high value points to good availability. In the case of `Fc1ccccc1[C@H](Nc1nnc(-c2c[nH]c3ncccc23)o1)C1CC1`, the “Cp(f)” value in data set [1] worked out at 60 nM; in data set [3], 150 nM. The IC50 in [2] was 880 nM; in data set [6] it was 0.85 nM; in [7] it was 240 nM; in [9], 1600 nM; in data set [10], 31 nM; in [17] it was 20 nM. Besides, the results for the microsomal CLint in [4] and in data set [13] were 59 µL/min/mg and 63 µL/min/mg, respectively. In [5], this compound returned an MRT of 2.7 h. Moreover, the “Remaining Ser53 phospho-MCM2 vs control” value in data set [8] was 46%. In data set [11], the “Remaining phospho-MCM2 (% of control)” value stood at 38%. Further, in data set [12], the Vd was found to be 5.3 L/kg. Also, the solubility in data set [14] is 5 µg/mL (≈ 14.3 µM). The compound further gave a clearance in [15] of 33.3 mL/min/kg. This compound also had a bioavailability in data set [16] of 35%.
In [18], `Fc1cnccc1[C@H](Nc1nnc(-c2c[nH]c3ncccc23)o1)C1CC1` gave a clearance of 75 mL/min/kg. Further, the “Cp(f)” value in data set [1] came to 450 nM; in data set [3], 2000 nM. In data set [19], this compound registered an MRT of 1.4 h. Besides, the IC50 is 5700 nM in [2]; 1.8 nM in data set [6]; 1900 nM in [7]; more than 50000 nM in data set [9]; 940 nM in [10]; 60 nM in [17]. In addition, the microsomal CLint in data set [4] was found to be 27 µL/min/mg; in data set [13] it was 45 µL/min/mg. For the same compound, the Vd in [20] worked out at 6.1 L/kg. In addition, the bioavailability in data set [21] came to 14%. Moreover, in data set [8], the “Remaining Ser53 phospho-MCM2 vs control” value was determined as 24%. For the same compound, the “Remaining phospho-MCM2 (% of control)” value in data set [11] was 62%. In addition, the Activity result in [22] is “tde”. Also, in data set [14], the solubility is 200 µg/mL (≈ 571 µM).
As to `C[C@@H](Nc1nnc(-c2c[nH]c3ncccc23)o1)c1ccccc1`, in data set [23], the Drug metabolism entry was “Active”. In addition, the results for the microsomal CLint in data set [4] and in data set [13] were 64 µL/min/mg and 25 µL/min/mg, respectively. The IC50 in [6] was determined as 32 nM; in data set [7], 310 nM; in [17] it was 370 nM.
